In series [1] the target is Epidermal growth factor receptor (Homo sapiens, UniProt P00533). Description: Inhibition of human recombinant HER1 expressed in Sf9 cells by liquid scintillation counting.
The target of series [2] is Receptor tyrosine-protein kinase erbB-2 (Homo sapiens, UniProt P04626). Nature of the series: Inhibition of human recombinant HER2 expressed in Sf9 cells by liquid scintillation counting.
Another series deals with BT-474. Description: Antiproliferative activity against human BT474 cells after 72 hrs by MTT assay. The class given is functional, cell-based. The following applies: BT-474, 72 h. A digest of the protocol: (§1)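 Cell proliferation IC50 reported as the mean of three independent determinations. BT474 is a breast line (HER2+++/HER1+); A2780 serves as a HER-independent control.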
A general note: Tetrazolium assays rely on reduction of a dye to a coloured formazan, in cell work by metabolically active cells.

The next series concerns NCI-N87. Description: Antiproliferative activity against human NCI-N87 cells after 72 hrs by MTT assay. In kind it is functional, cell-based. The following applies: NCI-N87, 72 h.
Series [3] can be described thus: Antiproliferative activity against mouse SAL2 cells after 72 hrs by MTT assay. In kind it is functional, cell-based. The following applies: SAL2, 72 h.
The next series has as its system A2780. Description: Antiproliferative activity against human A2780 cells after 72 hrs by MTT assay. In kind it is functional, cell-based. The following applies: A2780, 72 h. A digest of the protocol:
as §1

Series [4] can be described thus: AUC (0 to 4 hrs) in BALB/c mouse at 50 mg/kg, po. The class given is ADME, organism-based. The arrangement: time < 4 hr, dose 50 mg/kg, route oral. The following applies: plasma.
Series [5] in a line: Cmax in BALB/c mouse at 50 mg/kg, po. The class given is ADME, organism-based. Further details: dose 50 mg/kg, route oral. The following applies: in vivo.
Another series relates to Mus musculus. Description: Plasma concentration in BALB/c mouse at 50 mg/kg, po. The class given is ADME, organism-based. Further details: dose 50 mg/kg, route oral. The following applies: in vivo. In outline:
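Compound given orally at 50 mg/kg as a solution in PEG400/Tween80/water (40:10:50) to three Balb/C mice. Plasma sampled over 4 h after dosing; AUC(0-4h), Cmax and 4 h concentration reported.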

A short description of series [6]: Metabolic stability in mouse liver microsomes assessed per mg of protein at 10 uM after 10 mins. In kind it is ADME, Microsome. A digest of the protocol:
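Mouse liver microsomes incubated with compound at 10 µM for 10 min; metabolic rate expressed as nmol/min/mg protein.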
For orientation: Liver microsomes are vesicles of endoplasmic reticulum, rich in cytochrome P450 enzymes.

Here are results for eleven molecules from ChEMBL document CHEMBL1154610, “Discovery and preclinical evaluation of [4-[[1-(3-fluorophenyl)methyl]-1H-indazol-5-ylamino]-5-methylpyrrolo[2,1-f][1,2,4]triazin-6-yl]carbamic acid, (3S)-3-morpholinylmethyl ester (BMS-599626), a selective and orally efficacious inhibitor of human epidermal growth factor receptor 1 and 2 kinases” (J Med Chem, 2009).

pIC50: −log10 of the molar value.

Epidermal growth factor receptor, sequence (P00533 whole entry): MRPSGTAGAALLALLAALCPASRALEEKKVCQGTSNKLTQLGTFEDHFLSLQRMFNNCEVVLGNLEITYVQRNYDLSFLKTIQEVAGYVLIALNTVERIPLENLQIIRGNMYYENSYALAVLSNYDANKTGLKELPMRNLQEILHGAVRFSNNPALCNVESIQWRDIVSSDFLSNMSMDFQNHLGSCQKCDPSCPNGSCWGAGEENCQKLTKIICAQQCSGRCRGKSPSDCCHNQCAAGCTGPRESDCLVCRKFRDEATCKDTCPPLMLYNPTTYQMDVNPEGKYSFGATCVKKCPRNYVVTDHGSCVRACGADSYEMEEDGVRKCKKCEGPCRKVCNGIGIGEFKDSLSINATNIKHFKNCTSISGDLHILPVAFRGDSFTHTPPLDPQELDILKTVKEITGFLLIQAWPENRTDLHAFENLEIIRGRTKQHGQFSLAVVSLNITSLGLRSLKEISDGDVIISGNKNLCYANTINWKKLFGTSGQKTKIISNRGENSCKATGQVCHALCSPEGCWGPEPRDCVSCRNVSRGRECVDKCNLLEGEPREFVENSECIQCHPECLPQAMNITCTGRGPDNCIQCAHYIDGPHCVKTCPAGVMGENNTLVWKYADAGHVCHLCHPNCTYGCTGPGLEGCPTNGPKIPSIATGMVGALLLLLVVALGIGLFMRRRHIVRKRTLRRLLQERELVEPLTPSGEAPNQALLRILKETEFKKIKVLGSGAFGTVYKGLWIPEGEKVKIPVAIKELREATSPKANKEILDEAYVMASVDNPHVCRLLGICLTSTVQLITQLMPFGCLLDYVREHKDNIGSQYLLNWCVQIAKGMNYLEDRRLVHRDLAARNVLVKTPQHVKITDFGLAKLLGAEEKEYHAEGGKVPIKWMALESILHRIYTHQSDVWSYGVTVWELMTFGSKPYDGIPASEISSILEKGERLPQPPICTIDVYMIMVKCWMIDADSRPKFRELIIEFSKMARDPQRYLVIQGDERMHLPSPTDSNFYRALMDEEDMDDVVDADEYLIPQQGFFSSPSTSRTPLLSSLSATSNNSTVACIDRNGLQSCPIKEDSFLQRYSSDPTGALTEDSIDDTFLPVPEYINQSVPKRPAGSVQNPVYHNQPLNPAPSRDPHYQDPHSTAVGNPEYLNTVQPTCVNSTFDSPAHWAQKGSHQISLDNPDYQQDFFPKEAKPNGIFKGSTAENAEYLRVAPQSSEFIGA
Receptor tyrosine-protein kinase erbB-2, sequence (P04626 whole entry): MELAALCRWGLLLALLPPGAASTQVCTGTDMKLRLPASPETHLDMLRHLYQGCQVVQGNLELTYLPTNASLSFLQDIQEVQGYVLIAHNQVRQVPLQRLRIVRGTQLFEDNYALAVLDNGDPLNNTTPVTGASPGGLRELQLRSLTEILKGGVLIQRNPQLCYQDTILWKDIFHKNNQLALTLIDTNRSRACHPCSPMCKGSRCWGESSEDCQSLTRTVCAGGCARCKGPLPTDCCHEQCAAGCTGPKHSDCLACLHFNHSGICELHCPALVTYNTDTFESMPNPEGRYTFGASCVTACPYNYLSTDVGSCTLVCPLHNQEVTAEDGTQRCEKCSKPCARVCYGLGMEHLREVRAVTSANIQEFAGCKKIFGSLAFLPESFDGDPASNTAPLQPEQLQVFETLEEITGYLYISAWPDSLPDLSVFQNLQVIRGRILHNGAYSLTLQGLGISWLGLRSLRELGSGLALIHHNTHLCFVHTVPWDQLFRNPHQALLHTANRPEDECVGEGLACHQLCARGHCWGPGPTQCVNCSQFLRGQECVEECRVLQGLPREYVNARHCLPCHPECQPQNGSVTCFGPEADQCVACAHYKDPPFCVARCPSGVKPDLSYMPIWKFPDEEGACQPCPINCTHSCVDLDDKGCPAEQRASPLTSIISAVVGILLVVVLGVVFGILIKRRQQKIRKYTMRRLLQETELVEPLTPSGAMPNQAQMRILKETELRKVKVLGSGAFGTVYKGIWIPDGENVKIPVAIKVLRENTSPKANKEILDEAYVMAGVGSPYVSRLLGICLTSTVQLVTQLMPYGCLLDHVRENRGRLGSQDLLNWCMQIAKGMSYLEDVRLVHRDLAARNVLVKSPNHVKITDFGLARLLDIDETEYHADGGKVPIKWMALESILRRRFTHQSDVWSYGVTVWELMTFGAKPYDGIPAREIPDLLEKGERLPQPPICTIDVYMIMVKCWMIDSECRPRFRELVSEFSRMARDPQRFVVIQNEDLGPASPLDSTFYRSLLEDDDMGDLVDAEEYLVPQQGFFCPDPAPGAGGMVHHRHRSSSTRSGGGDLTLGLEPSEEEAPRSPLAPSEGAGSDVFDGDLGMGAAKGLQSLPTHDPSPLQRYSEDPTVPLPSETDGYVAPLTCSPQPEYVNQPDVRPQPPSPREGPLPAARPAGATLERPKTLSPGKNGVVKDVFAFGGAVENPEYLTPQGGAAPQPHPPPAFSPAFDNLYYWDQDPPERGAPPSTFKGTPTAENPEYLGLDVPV

Consider `CCC1=C2C(Nc3ccc4c(cnn4Cc4ccccc4)c3)=NC=NC2N=C1NC(=O)OCC1CCCCN1` (centres undefined), for which the pIC50 in series [1] is 7.35; in [2] it was 7.52; in the series with BT-474, 6.33; with NCI-N87, 6.37; in series [3], 6.60; in the series on A2780, 5.32. For the same molecule, in [4], the AUC(0-t) at 4 h came to 7.2 µM·h. This molecule displayed a Cmax in series [5] of 2300 nM. The molecule further displayed a concentration in the series with Mus musculus of 2300 nM.

In the case of `CCC1=C2C(Nc3ccc4c(cnn4Cc4ccccc4)c3)=NC=NC2N=C1NC(=O)OCC1CCNCC1` (centres undefined), the pIC50 in series [1] was 7.52; in series [2], 7.64; in the series on BT-474 it was 7.05; in the series on NCI-N87, 6.77; in series [3], 6.89. The same molecule gave an AUC(0-t) at 4 h in series [4] of 1.3 µM·h. The highest level in series [5] (Cmax) was 450 nM. In the series with Mus musculus, this molecule returned a concentration of 260 nM.

As for `CCC1=C2C(Nc3ccc4c(cnn4Cc4ccccc4)c3)=NC=NC2N=C1NC(=O)OCC1CCCNC1` (centres undefined), the pIC50 in [1] is 7.42; in series [2], 7.54; with BT-474, 6.51; in the series with NCI-N87, 6.49; in [3], 6.32; in the series on A2780, 5.41. For the same molecule, the AUC(0-t) at 4 h in series [4] amounted to 3.6 µM·h. This molecule yielded a Cmax in series [5] of 1200 nM. In the series on Mus musculus, the concentration was determined as 1200 nM.

In the case of `CCC1=C2C(Nc3ccc4c(cnn4Cc4ccccc4)c3)=NC=NC2N=C1NC(=O)OCCN1CCCCC1` (centres undefined), the pIC50 in series [1] was 7.42; in [2], 7.55; with BT-474, 6.51; in the series on NCI-N87, 6.41; in [3], 6.42. In [4], the AUC(0-t) at 4 h was 5.5 µM·h. The same molecule returned a Cmax in series [5] of 1700 nM. Besides, the concentration in the series with Mus musculus amounted to 1300 nM. For the same molecule, the Stability in [6] was 0.27 nmol/min.

`CCC1=C2C(Nc3ccc4c(cnn4Cc4ccccc4)c3)=NC=NC2N=C1NC(=O)OCCN1CCOCC1` (centres undefined): the pIC50 is 6.95 in series [1]; 7.11 in [2]; 6.26 with BT-474; 6.28 with NCI-N87; 6.30 in [3]. This molecule gave an AUC(0-t) at 4 h in series [4] of 29 µM·h. In series [5], this molecule had a Cmax of 11000 nM. In the series on Mus musculus, this molecule registered a concentration of 4900 nM.

Take `CCC1=C2C(Nc3ccc4c(cnn4Cc4cccc(F)c4)c3)=NC=NC2N=C1NC(=O)OC[C@@H]1COCCN1` (some centres undefined): the negative-log IC50 (pIC50) in series [1] was 7.64; in series [2], 7.66; in the series with BT-474, 6.72; in the series with NCI-N87, 6.47; in [3] it was 6.64; in the series on A2780, 5.09. This molecule yielded an AUC(0-t) at 4 h in series [4] of 16.2 µM·h. Also, the concentration in series [5] peaked (Cmax) at 5100 nM. Besides, the concentration in the series on Mus musculus was determined as 5100 nM. In addition, the Stability in series [6] is 0.01 nmol/min.

Consider `CCC1=C2C(Nc3ccc4c(cnn4Cc4ccccc4)c3)=NC=NC2N=C1NC(=O)OCCC1CCNCC1` (centres undefined), for which the negative-log IC50 (pIC50) in series [1] was 7.36; in [2], 7.43; in the series on BT-474 it was 6.89; in the series on NCI-N87 it was 6.68; in series [3], 6.31. This molecule also displayed an AUC(0-t) at 4 h in series [4] of 0.53 µM·h. In series [5], this molecule registered a Cmax of 250 nM. For the same molecule, in the series with Mus musculus, the concentration is 110 nM.

For the molecule `CCC1=C2C(Nc3ccc4c(cnn4Cc4ccccc4)c3)=NC=NC2N=C1NC(=O)OCCN1CCNCC1` (centres undefined), the pIC50 was 7.68 in series [1]; 7.74 in series [2]; 7.15 in the series with BT-474; 7.00 with NCI-N87; 6.60 in [3]. For the same molecule, the AUC(0-t) at 4 h in series [4] turned out to be 0.62 µM·h. In addition, the Cmax in [5] worked out at 300 nM. In addition, the concentration with Mus musculus was 300 nM. In series [6], the Stability worked out at 0.1 nmol/min.

Take `CCc1c(NC(=O)OC[C@@H]2COCCN2)cn2ncnc(Nc3ccc4c(cnn4Cc4ccccc4)c3)c12`: the pIC50 is 7.48 in [1]; 7.68 in series [2]; 6.38 in the series on BT-474; 6.46 in the series on NCI-N87; 6.77 in [3]; 5.35 in the series with A2780. The AUC(0-t) at 4 h in series [4] was determined as 11 µM·h. In [5], this molecule returned a Cmax of 3500 nM. In the series on Mus musculus, the concentration came out at 2600 nM. Moreover, the Stability in series [6] is recorded as 0.14 nmol/min.

Turning to `CCC1=C2C(Nc3ccc4c(cnn4Cc4ccccc4)c3)=NC=NC2N=C1NC(=O)O[C@H]1CC[C@@](C)(N)CC1` (some centres undefined), the pIC50 in series [1] is 7.72; in [2] it was 7.70; with BT-474, 6.89; in the series with NCI-N87, 6.77; in series [3], 6.43; in the series with A2780, 5.28. The same molecule gave an AUC(0-t) at 4 h in series [4] of 1.76 µM·h. This molecule yielded a Cmax in [5] of 480 nM. In the series with Mus musculus, the concentration is 460 nM. Also, the Stability in [6] was found to be 0.02 nmol/min.

Turning to `CCC1=C2C(Nc3ccc4c(cnn4Cc4ccccc4)c3)=NC=NC2N=C1NC(=O)OCCn1ccnc1` (centres undefined), the pIC50 in [1] is 7.40; in [2], 7.36; with BT-474, 6.07; in the series on NCI-N87, 6.01; in [3] it was 6.34; in the series with A2780, below 5.30. Also, the exposure AUC(0-t) at 4 h in series [4] was determined as 36 µM·h. Also, the Cmax in [5] was determined as 9900 nM. Besides, in the series on Mus musculus, the concentration worked out at 9900 nM.

Broadly, the pIC50 is the negative decadic logarithm of the IC50, by convention in mol/L. As a reminder, the AUC(0-t) is the area under the concentration-time curve up to a stated or last time point. Low readings indicate less exposure, high ones more exposure. One may read the Cmax as the peak of the concentration-time curve.
